Results taken from ChEMBL document CHEMBL4229356, “Synthesis and antikinetoplastid evaluation of bis(benzyl)spermidine derivatives” (Eur J Med Chem, 2018).

How the values were obtained:
[1] = Selectivity index, ratio of CC50 for mouse RAW264.7 cells to IC50 for Leishmania donovani LV9 axenic amastigotes incubated for 72 hrs by resazurin dye based assay; type: toxicity; details: read-out: Ratio CC50/IC50
[2] = tested on: Trypanosoma brucei gambiense; experiment: Trypanocidal activity against Trypanosoma brucei gambiense FeoITMAP/1893 after 72 hrs by resazurin dye based assay; type: functional, organism-based; details: FeoITMAP/1893, 72 h
Outline: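 T. b. gambiense Feo was grown in supplemented IMDM with 10% FBS. Cells at 4.10⁴/mL were exposed 72 h at 37 °C, 5% CO2 in the dark to two-fold dilutions. Resazurin (450 µM solution) was added for 6 h and read at OD570/OD600. Result given as IC50; pentamidine was the reference.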

[3] = Selectivity index, ratio of CC50 for mouse RAW264.7 cells to IC50 for Trypanosoma brucei gambiense FeoITMAP/1893; type: toxicity; details: read-out: Ratio CC50/IC50
[4] = Selectivity index, ratio of CC50 for mouse RAW264.7 cells to IC50 for Leishmania donovani LV9 axenic intramacrophage amastigotes infected in mouse RAW264.7 cells; type: toxicity, cell-based; details: read-out: Ratio CC50/IC50
[5] = Cytotoxicity against mouse RAW264.7 cells assessed as reduction in cell viability after 48 hrs by resazurin assay; type: cell-based
Outline: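 RAW 264.7 macrophages at 2.10⁴/well were preincubated 24 h, then exposed 48 h at 37 °C, 5% CO2 to two-fold dilutions in DMEM. Resazurin was added for 4 h in the dark and read at OD570/OD600. Result given as CC50.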

Leishmania donovani [6] = experiment: Antiparasitic activity against Leishmania donovani LV9 axenic intramacrophage amastigotes infected in mouse RAW264.7 cells incubated for 48 hrs by Sybr Green 1 dye based fluorescence assay; type: functional, organism-based; details: LV9, RAW264.7, 48 h
Outline: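 RAW 264.7 cells at 2.10⁴/well were infected 24 h with axenic amastigotes at a 16:1 parasite to macrophage ratio, then extracellular parasites were removed. Cells were treated 48 h with two-fold dilutions from 100 µM. They were then lysed (freeze-thaw, proteinase K, 55 °C overnight) and total DNA read by SYBR Green I fluorescence against untreated infected cells. Result given as IC50.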

Leishmania donovani [7] = experiment: Antiparasitic activity against Leishmania donovani LV9 axenic amastigotes incubated for 72 hrs by resazurin dye based assay; type: functional, organism-based; details: LV9, 72 h
Outline: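 LV9 axenic amastigotes were derived from promastigotes in M-199 at pH 5.5, 37 °C, 5% CO2, and used in log phase. Cells at 10⁶/mL were exposed 72 h to two-fold dilutions from 100 to 0.02 μM. Resazurin was then added for 24 h in the dark and read at OD570/OD600. IC50 is relative to excipient-only controls; miltefosine was the reference.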

Trypanothione reductase [8] = biological target: T1, Trypanothione reductase (Trypanosoma brucei brucei, UniProt P39051); experiment: Mixed-type inhibition of Trypanosoma brucei trypanothione reductase assessed as enzyme-inhibitor complex using varying levels of TS2 as substrate in presence of NADPH by Lineweaver-Burk plot analysis
Outline: (§1)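 TryR assay in Hepes/EDTA buffer pH 7.5 with 100 μM NADPH at 25 °C, started with TS2 and read at 340 nm. Inhibition type was assigned from a Lineweaver-Burk plot.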

Trypanothione reductase [9] = biological target: T1, Trypanothione reductase; experiment: Mixed-type inhibition of Trypanosoma brucei trypanothione reductase assessed as enzyme-inhibitor-substrate complex using varying levels of TS2 as substrate in presence of NADPH by Lineweaver-Burk plot analysis; outline: as §1
[10] = biological target: Trypanothione reductase (Trypanosoma brucei brucei) (UniProt P39051); experiment: Inhibition of Trypanosoma brucei trypanothione reductase at 40 uM using 40 uM TS2 as substrate in presence of NADPH by spectrophotometric method relative to control
Outline: (§2)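 Recombinant T. brucei TryR (5-10 mU) in 40 mM Hepes, 1 mM EDTA, pH 7.5, with 100 μM NADPH, 5% DMSO, at 25 °C. Inhibitor was fixed at 40 μM; TS2 at 100 or 40 μM started the reaction. NADPH consumption was followed at 340 nm and % inhibition taken against DMSO-matched controls. Run in triplicate, mean ± SD.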

[11] = Stability in human plasma by HPLC analysis; type: ADME, cell-free; details: read-out: Stability
Outline: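 Human plasma was diluted 10-fold in PBS and incubated with 1 mM compound solutions for 0, 2 and 12 h at 37 °C. Samples were quenched with ice-cold acetonitrile, centrifuged, filtered and analysed by C18 reversed-phase HPLC at 25 °C.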

Trypanothione reductase [12] = biological target: T1, Trypanothione reductase; experiment: Inhibition of Trypanosoma brucei trypanothione reductase using TS2 as substrate in presence of NADPH by spectrophotometric method
Leishmania donovani [13] = experiment: Antiparasitic activity against Leishmania donovani amastigotes
[14] = biological target: Trypanothione reductase (Trypanosoma brucei brucei) (UniProt P39051); experiment: Inhibition of Trypanosoma brucei trypanothione reductase at 40 uM using 100 uM TS2 as substrate in presence of NADPH by spectrophotometric method relative to control; outline: as §2
Mus musculus = experiment: Toxicity in Swiss mouse assessed as death at 100 mg/kg, ip administered as single dose measured up to 30 days; type: organism-based; details: in vivo, 720 h
Outline: (§3)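 Swiss mice infected ip with 10,000 T. b. brucei CMP trypanosomes, randomly grouped (six per batch), then given one ip dose of 100 or 10 mg/kg; controls received pentamidine, melarsamine or excipient. Parasitemia followed at days 2, 3, 4 and 30; deaths recorded by day post-treatment; efficacy as mean survival time minus that of excipient-treated controls (days ± SD).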

[15] = tested on: Trypanosoma brucei brucei; experiment: Antitrypanosomal activity against Trypanosoma brucei brucei CMP infected in Swiss mouse assessed as change in mean survival time at 100 mg/kg, ip administered as single dose measured up to 30 days; type: functional; outline: as §3

T1 sequence (P39051 whole entry): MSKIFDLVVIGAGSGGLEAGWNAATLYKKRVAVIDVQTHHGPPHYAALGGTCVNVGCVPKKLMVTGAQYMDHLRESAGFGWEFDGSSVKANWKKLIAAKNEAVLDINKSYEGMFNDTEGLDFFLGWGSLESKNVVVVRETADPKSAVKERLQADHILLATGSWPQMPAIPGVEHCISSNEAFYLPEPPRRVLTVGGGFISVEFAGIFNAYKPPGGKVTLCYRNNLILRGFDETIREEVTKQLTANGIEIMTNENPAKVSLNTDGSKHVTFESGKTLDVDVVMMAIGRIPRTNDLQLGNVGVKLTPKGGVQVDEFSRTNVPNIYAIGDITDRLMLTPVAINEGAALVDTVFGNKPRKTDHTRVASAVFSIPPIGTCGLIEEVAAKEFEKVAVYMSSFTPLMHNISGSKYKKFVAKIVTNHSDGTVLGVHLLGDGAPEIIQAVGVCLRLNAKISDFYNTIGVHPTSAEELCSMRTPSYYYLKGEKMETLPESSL
Trypanothione reductase (Trypanosoma brucei brucei), sequence (P39051 whole entry, looked up): as the sequence (P39051 whole entry) above

SMILES | selectivity ratio at 72 h [1] | IC50 [2] | selectivity ratio [3] | selectivity ratio [4] | CC50 at 48 h [5] | IC50 (Leishmania donovani [6]) | IC50 (Leishmania donovani [7]) | Ki (Trypanothione reductase [8]) | Ki (Trypanothione reductase [9]) | inhibition [10] | half-life [11] | IC50 (Trypanothione reductase [12]) | IC50 (Leishmania donovani [13]) | inhibition [14] | Activity (Mus musculus) | Survival [15]
CC(C)(C)OC(=O)NCCCCN(CCCN(Cc1ccccc1)Cc1ccccc1)CCCN(Cc1ccccc1)Cc1ccccc1 | 5 | 0.3 µM | 41.7 | 8.3 | 12.5 µM | 1.5 µM | 2.5 µM |  |  |  |  |  |  |  |  | 
NCCCCNCCCN(Cc1ccccc1)Cc1ccccc1 |  | 8.8 µM | 2 |  | 17.7 µM | 27.4 µM | > 100 µM | 7.5 µM | 20 µM | > 50% | > 12 h | 8.8 µM | 25 µM |  |  | 
CC(C)(C)OC(=O)NC1CCC(NCCCN(Cc2ccc(F)cc2)Cc2ccc(F)cc2)CC1 (centres undefined) |  | 0.5 µM | 8.4 |  | 4.2 µM | 6.8 µM | 6.8 µM |  |  |  |  |  |  |  |  | 
CC(C)(C)OC(=O)NCCCCNCCCN(Cc1ccsc1)Cc1ccsc1 |  | 1.5 µM | 10.9 |  | 16.4 µM | 21.1 µM | 25.3 µM |  |  |  |  |  |  |  |  | 
CC(C)(C)OC(=O)NCCCCNCCCN(Cc1ccc2ccccc2c1)Cc1ccc2ccccc2c1 | 1.1 | 0.8 µM | 5.4 |  | 4.3 µM | 6.1 µM | 3.8 µM |  |  | 60% |  |  |  | 45% |  | 
NCCCCNCCCN(Cc1cccc(-c2ccccc2)c1)Cc1cccc(-c2ccccc2)c1 |  | 8.7 µM | 3.5 | 1.1 | 30.3 µM | 27.8 µM | 35.7 µM |  |  |  |  |  |  |  |  | 
Cl.Cl.NCCS[As](SCCN)c1ccc(Nc2nc(N)nc(N)n2)cc1 |  |  |  |  |  |  |  |  |  |  |  |  |  |  | Non-Toxic | >30 days
NCCCCNCCCN(Cc1ccc(OCc2ccccc2)cc1)Cc1ccc(OCc2ccccc2)cc1 | > 1.4 | 35.5 µM | > 2.8 |  | > 100 µM | > 100 µM | 72.2 µM |  |  |  |  |  | > 3.9 µM |  |  | 
NCCCCN(CCCN(Cc1ccccc1)Cc1ccccc1)CCCN(Cc1ccccc1)Cc1ccccc1 |  | 0.9 µM | 1.3 |  | 1.2 µM | 22.4 µM | 57.3 µM |  |  |  |  |  |  |  |  | 
NC1CCC(N(CCCN(Cc2ccc(F)cc2)Cc2ccc(F)cc2)CCCN(Cc2ccc(F)cc2)Cc2ccc(F)cc2)CC1 (centres undefined) |  | 10.4 µM |  | 1.1 | 4.5 µM | 4.2 µM | 15.7 µM |  |  |  |  |  |  |  |  | 
CC(C)(C)OC(=O)NC1CCC(NCCCN(Cc2ccccc2)Cc2ccccc2)CC1 (centres undefined) |  | 0.7 µM | 7.3 |  | 5.1 µM | 5.4 µM | 14.2 µM |  |  |  |  |  |  |  |  | 
CC(C)(C)OC(=O)NCCCCN(CCCN(Cc1ccc(F)cc1)Cc1ccc(F)cc1)CCCN(Cc1ccc(F)cc1)Cc1ccc(F)cc1 | 1.8 | 1.9 µM | 6.3 |  | 12 µM | 16.6 µM | 6.6 µM |  |  |  |  |  |  |  |  | 
NCCCCN(CCCN(Cc1ccc(F)cc1)Cc1ccc(F)cc1)CCCN(Cc1ccc(F)cc1)Cc1ccc(F)cc1 |  | 0.1 µM | 15 |  | 1.5 µM | 6.5 µM | 2 µM |  |  | > 60% |  |  |  | 30% |  | 
